The list is not random: actives were taken first. Their share in the collection is about 3.7%.
GAA850 FXN act: increases GAA850 frataxin promoter reporter activity; HEK293 lucGAA850 FXN promoter luciferase reporter, 24 h; percent of 10 µM SAHA response; activation, % at 6 µM; hit rate 0.56% among 360,000;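 active = activation above the average of all compounds screened plus 3 SD, cutoff fixed separately per campaign, cut at about 7.5% in these data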;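 note: 0% = DMSO wells and 100% = 10 µM SAHA wells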
AHR act: activators of human aryl hydrocarbon receptor | hit rate 2.5% among 320,000 | activation, % at 5 µM | AHR-responsive luciferase reporter cells, luminescence; in the data active = activation above about 47%;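 note: 0% = vehicle wells and 100% = reference agonist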
SR-BI DiI inh: mouse SR-BI HDL lipid transfer inhibition | ldlA[mSR-BI] CHO cells, DiI-HDL uptake fluorescence, 3 h | Q61009 | hit rate 0.96% among 320,000 | inhibition, % at 12.5 µM | AID 488896;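 active = mean replicate inhibition of at least 70% and a set share of replicates each scoring 70 or more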;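 note: 0% = median of neutral control wells and 100% = median of positive control wells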
JMJD2C inh: blocks human GASC-1 demethylase activity | GST-JMJD2C(1-420) H3K9me3 demethylation, DELFIA europium | AID 2099 | inhibition, % at 2.35 µM | Q9H3R0 | hit rate 0.069% among 330,000;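 active = more than half of a compound's replicate wells show inhibition beyond 50%, single wells judged on their own value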;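 note: signal counts dimethyl H3K9 product captured on neutravidin plate; 0% = median of DMSO wells and 100% = 0.3 times that DMSO median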
Target sequence (Q9H3R0 1-420 limits assumed): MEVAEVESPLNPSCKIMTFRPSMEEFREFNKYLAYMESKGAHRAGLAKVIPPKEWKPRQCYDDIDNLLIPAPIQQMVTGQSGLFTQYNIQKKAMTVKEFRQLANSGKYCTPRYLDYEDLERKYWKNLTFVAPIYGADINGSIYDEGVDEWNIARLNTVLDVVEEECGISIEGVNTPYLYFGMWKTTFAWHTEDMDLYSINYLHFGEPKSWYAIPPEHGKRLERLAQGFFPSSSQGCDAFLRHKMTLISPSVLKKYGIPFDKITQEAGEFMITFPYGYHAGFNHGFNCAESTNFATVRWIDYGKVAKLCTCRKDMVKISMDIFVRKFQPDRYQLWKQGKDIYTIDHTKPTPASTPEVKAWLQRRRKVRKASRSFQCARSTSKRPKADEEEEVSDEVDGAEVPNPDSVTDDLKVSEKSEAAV
SR-BI DiI-HDL act: activators of SR-BI mediated HDL lipid uptake | AID 504775 | activation, % at 12.5 µM | CHO ldlA[mSR-BI] cells, DiI-HDL uptake fluorescence, 3 h; 100 = double the neutral-control signal | hit rate 0.096% among 320,000;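 active = mean replicate activation of at least 60% and every replicate at or above 60%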;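 note: 0% = median plate neutral-control signal and 100% = twice that signal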
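Assay system: CHO ldlA[mSR-BI] cells, LDL receptor-null, SR-BI overexpressing; medium: Ham's F12 with 0.5% BSA, HEPES 25 mM, pH 7.4; also added: DiI-HDL 10 µg/mL; timing: 3 h uptake period with compound, 37 °C; signal: DiI fluorescence, bottom read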
AHR act confirm: human AHR activation, confirmation | shares compounds with AHR act | hit rate 87% among 2,300 | activation, % at 9 µM | human cells, AHR-responsive luciferase reporter, luminescence; in the data active = activation above about 49%;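 note: HepG2 hepatoma cells carrying a DRE-driven firefly luciferase reporter; 0% = vehicle wells and 100% = reference agonist wells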
PXR counter: counter-screen for AHR activators: human PXR activators; activation, % at 11.6 µM; cell-based PXR reporter, luciferase luminescence; shares compounds with AHR act; hit rate 88% among 2,300; in the data active = activation above about 11%;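 note: human hepatoma DPX-2 cells expressing full-length human PXR; 0% = DMSO and 100% = reference agonist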
Active calls of the source: *.

Results for CC(NC(=O)c1c(F)cccc1Cl)c1ccc(-n2ccnc2)cc1 (stereo not given) ?
GAA850 FXN act: 3; AHR act: 127*; SR-BI DiI inh: -10; JMJD2C inh: -29; SR-BI DiI-HDL act: 10; AHR act confirm: 64*; PXR counter: 19*

Results for COc1ccc(CCNC(=O)Nc2nc(C(N)C3CCCCC3)cs2)cc1OC (stereo not given) ?
GAA850 FXN act: -5

How did COc1ccc(C(=O)OCC(N)=O)cc1[N+](=O)[O-] do in these assays?
GAA850 FXN act: 1; AHR act: -3; SR-BI DiI inh: -18; JMJD2C inh: -14; SR-BI DiI-HDL act: 18

What do the screens show for `COCC(=O)N1CCC(Oc2ccc(C(=O)NC(C)c3nccs3)cc2)CC1` (stereo not given)?
GAA850 FXN act: 0; AHR act: -5; SR-BI DiI inh: -4; JMJD2C inh: -2; SR-BI DiI-HDL act: 4

How did COCCN(C(=S)Nc1cccc(C)c1)C(C)c1cccnc1 (stereo not given) do in these assays?
GAA850 FXN act: 0; AHR act: 2; SR-BI DiI inh: -2; JMJD2C inh: 4; SR-BI DiI-HDL act: 2

Results for O=C(N/N=C/c1cc(Br)c(O)c(Br)c1O)c1ccc2c(c1)OCCO2 ?
GAA850 FXN act: 1; AHR act: 15; SR-BI DiI inh: 30; JMJD2C inh: -3; SR-BI DiI-HDL act: -30

How did S=c1nc2ccccc2c2nc(-c3ccccc3Br)[nH]n12 do in these assays?
GAA850 FXN act: 1; AHR act: 123*; SR-BI DiI inh: -4; JMJD2C inh: inconclusive; SR-BI DiI-HDL act: 4; AHR act confirm: 130*; PXR counter: 38*

How did COc1cccc(Nc2nc(-c3cccs3)nc3ccccc23)c1 do in these assays?
GAA850 FXN act: 2; AHR act: 88*; SR-BI DiI inh: 69; JMJD2C inh: 14; SR-BI DiI-HDL act: -69; AHR act confirm: 41; PXR counter: 68*

Results for O=C(/C=C/c1ccccc1Cl)c1ccccc(=O)c1O ?
GAA850 FXN act: 7; AHR act: 0; SR-BI DiI inh: 1; JMJD2C inh: -8; SR-BI DiI-HDL act: -1

How did CCCn1c(=N)n(CC(=O)c2ccc(Cl)cc2)c2ccccc21 do in these assays?
GAA850 FXN act: -3; AHR act: 86*; SR-BI DiI inh: 44; JMJD2C inh: -5; SR-BI DiI-HDL act: -44; AHR act confirm: 80*; PXR counter: 31*

What do the screens show for `Cc1cc2cc(C)c(NCCNC(=O)c3cccs3)nc2cc1C`?
GAA850 FXN act: -1; AHR act: 97*; SR-BI DiI inh: 6; JMJD2C inh: 8; SR-BI DiI-HDL act: -6; AHR act confirm: 64*; PXR counter: 22*

How did COc1ccc(C(=O)/C=C/C(=O)N(CC(=O)NC2CCCCC2)Cc2ccccc2OC)c(O)c1 do in these assays?
GAA850 FXN act: -1; SR-BI DiI inh: -1; JMJD2C inh: 7; SR-BI DiI-HDL act: 1

How did COc1c(C(=O)Nc2nccs2)ccc2ccccc12 do in these assays?
GAA850 FXN act: 3; AHR act: 84*; SR-BI DiI inh: 2; JMJD2C inh: -6; SR-BI DiI-HDL act: -2; AHR act confirm: 149*; PXR counter: 27*

What do the screens show for `COCc1cc(C)nc(OCC(=O)N/N=C/c2ccc(OC)c(OC)c2)c1C#N`?
GAA850 FXN act: 4; AHR act: 63*; SR-BI DiI inh: 20; JMJD2C inh: -6; SR-BI DiI-HDL act: -20

What do the screens show for `Cc1cc(C)c(S(=O)(=O)c2ccccc2)c(N2CCOCC2)n1`?
GAA850 FXN act: -1; AHR act: 0; SR-BI DiI inh: -10; JMJD2C inh: 0; SR-BI DiI-HDL act: 10

How did CCn1nc(NC(=O)C(C)(C)C)c2cc3cccc(C)c3nc21 do in these assays?
GAA850 FXN act: 0; AHR act: 85*; SR-BI DiI inh: 1; JMJD2C inh: 10; SR-BI DiI-HDL act: -1; AHR act confirm: 89*; PXR counter: 139*

Results for Cc1ccc(C(=O)NNC(=O)c2ccc(S(=O)(=O)N3CCCCC3)cc2)cc1 ?
GAA850 FXN act: -1; AHR act: -1; SR-BI DiI inh: 52; JMJD2C inh: 4; SR-BI DiI-HDL act: -52

What do the screens show for `O=C(Nc1ccccc1)c1nccn1Cc1ccc(F)cc1`?
GAA850 FXN act: 3; AHR act: 1; SR-BI DiI inh: -15; JMJD2C inh: -4; SR-BI DiI-HDL act: 15

What do the screens show for `COCCNC(=S)N=Nc1c(O)[nH]c2c(C)cc(C)cc12`?
GAA850 FXN act: -2; AHR act: 116*; SR-BI DiI inh: -6; JMJD2C inh: 11; SR-BI DiI-HDL act: 6; AHR act confirm: 93*; PXR counter: 71*

Results for COc1ccccc1-c1cc(-c2cc(Cl)ccc2O)n[nH]1 ?
GAA850 FXN act: 0; AHR act: 32; SR-BI DiI inh: 28; JMJD2C inh: 2; SR-BI DiI-HDL act: -28

Results for C#CCOCCOCCOCCNc1nc(N2CCN(C(=O)[C@H](C(C)C)n3cc(CCO)nn3)CC2)nc(N2CCN(C(=O)[C@H](CCCCN)n3cc(CCCC)nn3)CC2)n1 ?
GAA850 FXN act: 1; AHR act: -2; SR-BI DiI inh: -7; JMJD2C inh: -5; SR-BI DiI-HDL act: 7

What do the screens show for `CC1CCc2c(sc3ncnc(NCc4cccnc4)c23)C1` (stereo not given)?
GAA850 FXN act: 3; AHR act: 34; SR-BI DiI inh: 22; JMJD2C inh: -38; SR-BI DiI-HDL act: -22

What do the screens show for `CC(=O)c1c(C)nc(-c2ccc(Cl)cc2)nc1N`?
GAA850 FXN act: 5; AHR act: 92*; SR-BI DiI inh: 9; JMJD2C inh: -7; SR-BI DiI-HDL act: -9; AHR act confirm: 130*; PXR counter: 33*

How did C=CCN1C(=O)C(CC(=O)Nc2ccc(OC)cc2)SC1=Nc1ccc(S(N)(=O)=O)cc1 (stereo not given) do in these assays?
GAA850 FXN act: 2; AHR act: -1; SR-BI DiI inh: 8; JMJD2C inh: 1; SR-BI DiI-HDL act: -8

Results for COc1cccc(N=c2oc3ccccc3cc2-c2nc3ccccc3[nH]2)c1 ?
GAA850 FXN act: -2; AHR act: 92*; SR-BI DiI inh: 27; JMJD2C inh: -11; SR-BI DiI-HDL act: -27; AHR act confirm: 132*; PXR counter: 23*

How did O=C(c1ccc2ccccc2n1)N1CCN(c2ccccc2O)CC1 do in these assays?
GAA850 FXN act: 3; AHR act: 92*; SR-BI DiI inh: 9; JMJD2C inh: -12; SR-BI DiI-HDL act: -9; AHR act confirm: 107*; PXR counter: 40*

How did O=C(O)COn1c(-c2ccccc2)nc2ccc([N+](=O)[O-])cc21 do in these assays?
GAA850 FXN act: 2; AHR act: 141*; SR-BI DiI inh: -11; JMJD2C inh: 4; SR-BI DiI-HDL act: 11; AHR act confirm: 53*

How did COc1ccc(Nc2nc(OC)nc(OC)n2)cc1 do in these assays?
GAA850 FXN act: 4; AHR act: 7; JMJD2C inh: -8

How did CCOC(=O)C(NC(=O)c1ccccc1)=C1CCCCC1 do in these assays?
GAA850 FXN act: 1; AHR act: 3; SR-BI DiI inh: 4; JMJD2C inh: -9; SR-BI DiI-HDL act: -4

Bioassay records as filed in PubChem.
